This note sets out measurements from ChEMBL document CHEMBL1944567, “Synthesis, biological evaluation, and molecular modeling of chalcone derivatives as potent inhibitors of Mycobacterium tuberculosis protein tyrosine phosphatases (PtpA and PtpB)” (J Med Chem, 2012).

For data set [1], the target named is T1, Phosphotyrosine-protein phosphatase PTPB (Mycobacterium tuberculosis) (UniProt P96830).
T1 sequence (whole entry): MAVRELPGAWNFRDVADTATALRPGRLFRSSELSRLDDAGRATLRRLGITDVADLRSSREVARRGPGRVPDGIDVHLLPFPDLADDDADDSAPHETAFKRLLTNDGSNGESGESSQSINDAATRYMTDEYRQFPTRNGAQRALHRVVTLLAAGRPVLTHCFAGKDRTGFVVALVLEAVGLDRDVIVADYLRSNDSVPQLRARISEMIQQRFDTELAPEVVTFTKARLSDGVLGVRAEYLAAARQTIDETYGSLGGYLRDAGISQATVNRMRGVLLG
Kind of data set: Inhibition of Mycobacterium tuberculosis PTP-B using p-nitrophenyl phosphate as substrate at 25 uM measured for 10 mins by spectrofluorimetry. An outline of the steps: (§1)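 Single-point screen at 25 μM final compound, added from 1.0 × 10−3 M DMSO stock, with recombinant Mtb PtpA or PtpB (0.4 μg/μL final) in 20 mM imidazole pH 7.0 with 40 mM pNPP. Reaction started by adding enzyme. p-Nitrophenol release read at 410 nm every min for 10 min at 37 °C. Residual activity was taken from the absorbance difference between 6 and 2 min; two experiments, each in triplicate.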

Data set [2] addresses T2, Low molecular weight protein-tyrosine phosphatase A (Mycobacterium tuberculosis, UniProt P9WIA1).
T2 sequence (P9WIA1 whole entry): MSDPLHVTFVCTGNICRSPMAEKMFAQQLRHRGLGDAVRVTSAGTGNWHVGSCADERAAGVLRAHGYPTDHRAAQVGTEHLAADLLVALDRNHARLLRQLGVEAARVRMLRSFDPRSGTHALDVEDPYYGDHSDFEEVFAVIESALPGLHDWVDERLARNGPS
As to the kind of experiment: Inhibition of Mycobacterium tuberculosis PTP-A using p-nitrophenyl phosphate as substrate measured for 10 mins by spectrofluorimetry. An outline of the steps:
(§2)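 A410 read each minute over 10 min at 37 °C. Residual activity compared with wells without inhibitor; IC50 by linear regression of % inhibition against concentration. Triplicate, two independent experiments.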

The target of data set [3] is T3, Phosphotyrosine-protein phosphatase PTPB (Mycobacterium tuberculosis, UniProt P96830).
T3 sequence (P96830 whole entry): T1 sequence (whole entry)
Kind of data set: Inhibition of Mycobacterium tuberculosis PTP-B using p-nitrophenyl phosphate as substrate measured for 10 mins by spectrofluorimetry. The method, boiled down: as §2

Data set [4] is described as follows: Solubility of the compound. It counts as physicochemical.
The target of data set [5] is T4, Low molecular weight protein-tyrosine phosphatase A (Mycobacterium tuberculosis) (UniProt P9WIA1).
T4 sequence (whole entry): T2 sequence (P9WIA1 whole entry)
Kind of data set: Inhibition of Mycobacterium tuberculosis PTP-A using p-nitrophenyl phosphate as substrate at 25 uM measured for 10 mins by spectrofluorimetry. The method, boiled down:
as §1

The nature of data set [6]: Selectivity index, ratio of IC50 for human PTP1B to IC50 for Mycobacterium tuberculosis PTP-A. The method, boiled down: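 Selectivity index calculated as IC50 for human PTP1B divided by IC50 for Mtb PtpA. Both IC50 values came from pNPP hydrolysis assays read at 410 nm for 10 min at 37 °C.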
In data set [7] the target is T4, Low molecular weight protein-tyrosine phosphatase A (Mycobacterium tuberculosis). As to the kind of experiment: Ratio of IC50 to Ki for Mycobacterium tuberculosis protein tyrosine phosphatase-A.
The target in data set [8] is T2, Low molecular weight protein-tyrosine phosphatase A. Kind of data set: Competitive inhibition of Mycobacterium tuberculosis PTP-A using p-nitrophenyl phosphate as substrate measured for 10 mins by Lineweaver-Burk plot analysis. An outline of the steps: (§3)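 Kinetic mode determined with recombinant Mtb enzyme (PtpA or PtpB) using the screening conditions (20 mM imidazole pH 7.0, 37 °C, A410 read each minute for 10 min) but with pNPP varied over 0.5, 1.5, 3, 6, 8, 10, 15 and 25 mM. At least three inhibitor concentrations in the 5–60 μM range were used. Ki and mechanism were taken from Lineweaver–Burk double-reciprocal plots.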

Data set [9] deals with T5, Tyrosine-protein phosphatase non-receptor type 1 (Homo sapiens, UniProt P18031).
T5 sequence (P18031 whole entry): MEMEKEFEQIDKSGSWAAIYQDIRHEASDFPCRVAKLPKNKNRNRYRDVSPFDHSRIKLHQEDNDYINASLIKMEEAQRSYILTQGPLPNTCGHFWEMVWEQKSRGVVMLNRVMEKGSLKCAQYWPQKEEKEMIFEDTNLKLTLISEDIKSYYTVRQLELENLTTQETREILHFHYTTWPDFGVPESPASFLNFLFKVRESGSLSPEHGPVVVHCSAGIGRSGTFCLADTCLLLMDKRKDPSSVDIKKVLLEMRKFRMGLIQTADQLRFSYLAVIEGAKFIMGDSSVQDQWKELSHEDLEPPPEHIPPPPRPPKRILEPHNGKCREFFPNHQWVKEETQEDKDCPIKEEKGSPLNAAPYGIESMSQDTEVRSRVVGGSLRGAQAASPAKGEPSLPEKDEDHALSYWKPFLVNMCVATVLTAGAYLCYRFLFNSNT
As to the kind of experiment: Inhibition of human PTP1B expressed in Escherichia coli BL21 DE3 using p-nitrophenyl phosphate as substrate measured for 10 mins by spectrofluorimetry.

Data set [10] deals with T2, Low molecular weight protein-tyrosine phosphatase A. Kind of data set: Inhibition of Mycobacterium tuberculosis PTP-A.
The target of data set [11] is T3, Phosphotyrosine-protein phosphatase PTPB. As to the kind of experiment: Competitive inhibition of Mycobacterium tuberculosis PTP-B using p-nitrophenyl phosphate as substrate measured for 10 mins by Lineweaver-Burk plot analysis. An outline of the steps:
as §3

Take `O=C(/C=C/c1ccc(C(F)(F)F)cc1)c1ccc2ccccc2c1`: the inhibition in data set [1] turned out to be 37%; in [5], 43%. For the same compound, the results for the IC50 in data set [2] and in [3] were 331 µM and 339 µM, respectively. For the same compound, the solubility result in [4] is recorded as “soluble”.
Regarding `O=C(/C=C/c1ccc2c(c1)OCO2)c1cccc([N+](=O)[O-])c1`, the Ratio IC50 in data set [6] came to 2.4. In data set [7], the Ratio was 1.5. The values for the inhibition in [1] and in data set [5] were 6% and 26%, respectively. The compound also showed a Ki in data set [8] of 29 µM. The figures for the IC50 in [2], in data set [3] and in data set [9] were 45 µM, more than 100 µM and 107 µM, respectively. Further, the solubility entry in data set [4] was “soluble”.
The compound `CCCCCC1=C/C(=C/c2[nH]c(-c3ccc[nH]3)cc2OC)N=C1C` [PRODIGIOSIN] yielded an IC50 in data set [10] of 8.8 µM.
On to `COc1ccc(C(=O)/C=C/c2ccc(OCc3ccccc3)c(OC)c2)c(OC)c1`, for which the Ratio IC50 in [6] was found to be 18. In data set [7], the Ratio was found to be 1.3. In addition, the values for the inhibition in data set [1] and in data set [5] were 0% and 40%, respectively. For the same compound, affinity in data set [8] was put at a Ki of 12 µM. In addition, the results for the IC50 in data set [2], in [3] and in data set [9] were 15 µM, more than 100 µM and 263 µM, respectively. Moreover, the solubility result in data set [4] was “soluble”.
Regarding `O=C(/C=C/c1ccc([N+](=O)[O-])cc1)c1ccc2ccccc2c1`, the inhibition in data set [1] amounted to 39%; in data set [5], 18%. The same compound displayed an IC50 in data set [3] of 62 µM. Moreover, the solubility entry in data set [4] is recorded as “soluble”.
On to `COc1cc(-c2[nH]ccc2Cl)oc1C1=C2N=C3C=C2[C@H](C(C)C)[C@H]1CCCCCCCC3` [ROSEOPHILIN], for which the concentration for half-maximal inhibition (IC50) in data set [10] was found to be 8.8 µM.
As for `O=C(O)c1ccc(/C=C/C(=O)c2ccc3ccccc3c2)cc1`, the inhibition in data set [1] came out at 70%; in data set [5] it was 9%. Further, the IC50 in data set [2] is more than 100 µM; in [3], 12 µM; in data set [9], 3090 µM. This compound also had an inhibition constant (Ki) in [11] of 8 µM. Besides, the solubility result in data set [4] is listed as “soluble”.
As for `O=C(/C=C/c1ccc2ccccc2c1)c1ccc(Br)cc1`, the values for the inhibition in data set [1] and in [5] were 42% and 11%, respectively. Also, the half-inhibitory concentration (IC50) is more than 50 µM in [2], 25 µM in data set [3] and 29 µM in data set [9]. Moreover, the affinity in data set [11], expressed as Ki, was 10 µM. The solubility entry in data set [4] is listed as “soluble”.
In the case of `O=C(/C=C/c1ccc2ccccc2c1)c1ccc[nH]1`, the inhibition in [1] turned out to be 37%; in data set [5] it was 16%. For the same compound, the 50% inhibitory concentration (IC50) in data set [3] came to 81 µM. Besides, in [4], the solubility entry is listed as “soluble”.
The matching figures for `Cc1ccc(C(=O)/C=C/c2ccc3ccccc3c2)cc1`: 34%, 10%, 135 µM and “soluble”.
For the compound `O=C(/C=C/c1ccc(Cl)cc1Cl)c1ccc2ccccc2c1`, the inhibition in data set [1] is 47%; in [5], 10%. Also, the IC50 in [3] stood at 417 µM. The solubility entry in data set [4] was “soluble”.
Turning to `O=C(/C=C/c1ccc2ccccc2c1)c1ccc(Cl)s1`, the Ratio IC50 in data set [6] was 3.1. Also, the Ratio in [7] came out at 1.4. Besides, the inhibition came out at 49% in [1] and 31% in data set [5]. Moreover, affinity in [8] was put at a Ki of 23 µM. For the same compound, the figures for the IC50 in [2], in [3] and in data set [9] were 32 µM, 57 µM and 100 µM, respectively. Also, the solubility result in data set [4] is given as “soluble”.
Take `O=C(/C=C/c1ccccc1[N+](=O)[O-])c1ccc2c(c1)OCO2`: the inhibition in [1] came out at 43%; in data set [5], 0%. In [3], this compound had a concentration for half-maximal inhibition (IC50) of 81 µM. Besides, the solubility result in data set [4] is listed as “soluble”.
As for `O=C(/C=C/c1ccc2ccccc2c1)c1ccc2ccccc2c1`, the inhibition is 25% in data set [1] and 39% in data set [5]. The compound also came in with an IC50 in data set [2] of 93 µM. The solubility result in data set [4] was “soluble”.
Regarding `O=C(/C=C/c1ccccc1[N+](=O)[O-])c1ccc2ccccc2c1`, the inhibition in data set [1] amounted to 32%; in [5], 10%. Also, in [3], the IC50 was 54 µM. The solubility result in [4] is on record as “soluble”.
For `O=C(/C=C/c1ccc2c(c1)OCO2)c1ccc([N+](=O)[O-])cc1`, the inhibition was 34% in data set [1] and 33% in [5]. Moreover, the IC50 in data set [2] stood at 62 µM; in data set [3], 51 µM; in data set [9], 23 µM. The same compound displayed a Ki in [11] of 13 µM. Moreover, the solubility entry in [4] is “soluble”.
Turning to `COc1cc(OC)c(/C=C/C(=O)c2ccc3ccccc3c2)c(OC)c1`, the inhibition in data set [1] worked out at 0%; in data set [5] it was 49%. The same compound had an IC50 in [2] of 1660 µM. Further, the solubility result in data set [4] is given as “soluble”.
Consider `Cc1ccc(/C=C/C(=O)c2ccc3ccccc3c2)o1`, for which the figures for the inhibition in data set [1] and in data set [5] were 0% and 30%, respectively. In data set [2], half-maximal inhibition (IC50) required 1020 µM. Moreover, the solubility entry in data set [4] is “soluble”.
